One assay addresses T1, COX-2 (Homo sapiens, UniProt P35354).
T1 sequence (P35354 18-604): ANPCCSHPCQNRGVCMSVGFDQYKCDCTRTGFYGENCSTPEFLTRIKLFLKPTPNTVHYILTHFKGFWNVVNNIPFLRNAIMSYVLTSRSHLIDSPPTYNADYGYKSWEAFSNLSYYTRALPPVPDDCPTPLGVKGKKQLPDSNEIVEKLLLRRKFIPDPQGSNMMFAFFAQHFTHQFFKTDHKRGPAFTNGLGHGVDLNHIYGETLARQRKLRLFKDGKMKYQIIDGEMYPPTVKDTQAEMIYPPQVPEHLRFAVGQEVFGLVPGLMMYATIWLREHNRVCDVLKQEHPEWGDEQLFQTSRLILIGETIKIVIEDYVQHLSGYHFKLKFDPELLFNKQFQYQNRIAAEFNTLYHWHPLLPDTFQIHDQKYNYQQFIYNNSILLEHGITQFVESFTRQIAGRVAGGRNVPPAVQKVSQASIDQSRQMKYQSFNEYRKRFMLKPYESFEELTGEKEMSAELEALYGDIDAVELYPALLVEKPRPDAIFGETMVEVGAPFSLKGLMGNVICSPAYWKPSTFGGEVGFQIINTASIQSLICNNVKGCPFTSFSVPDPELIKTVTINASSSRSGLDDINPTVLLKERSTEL
In words: biochemical.

A further assay deals with HepG2 cells. The assay can be described thus: MTT cytotoxic activity assay against HepG2 cells. Format: cell-based. The note with it: Homo sapiens, HepG2, 48 h, read-out: IC50 inhibitory effect on HepG2 cells. In short, it runs like this:
(§1)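 Cells seeded at 5 × 10^3 per well and grown 24 h, then exposed to a range of test compound concentrations for 48 h. Vehicle control was 0.1% DMSO and the positive control was adriamycin (10 μM). MTT was added from a 5 mg mL−1 stock for 4 h, and formazan was dissolved in DMSO. Viability was read at 490 nm, in three replicates per treatment.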

A further assay concerns Caco-2 cells. The assay can be described thus: MTT cytotoxic activity assay against Caco-2 cells. Format: cell-based. The settings on record: Homo sapiens, Caco-2, 48 h, read-out: IC50 inhibitory effect on Caco-2 cells. A digest of the protocol: as §1

With `O=c1cc[nH]c(=O)[nH]1` [Compound 21, uracil], the IC50 on COX-2 amounted to 146 ± 11 µM; in the assay on HepG2 cells it was 78.5 ± 4.41 µM; in the assay on Caco-2 cells, 86 ± 2.96 µM.

Consider `CCCCCCCCC/C=C\CCCCCCCCC(=O)O` [Compound 1, cis-10-eicosaenoic acid], for which the figures for the IC50 against COX-2 and in the assay with HepG2 cells were 10.8 ± 0.3 µM and 25 ± 1.08 µM, respectively.

The compound `CC[C@H](CC[C@@H](C)[C@H]1CC[C@H]2[C@@H]3CC(=O)C4=CC(=O)CC[C@]4(C)[C@H]3CC[C@]12C)C(C)C` [Compound 3, stigmast-4-en-3,6-dione] had an IC50 against COX-2 of 67.9 ± 6.21 µM.

`O=C1N[C@@H](O)C(O)=C1O` [Compound 23, (S)-3,4,5-trihydroxy-1H-pyrrol-2 (5H)-one]: at COX-2, the IC50 was determined as 149 ± 10 µM.

For `OCc1ccccc1O[C@@H]1O[C@H](CO)[C@@H](O)[C@H](O)[C@H]1O` [Compound 25, salicin], the IC50 on COX-2 came out at 162 ± 10 µM.

Turning to `COc1cc(O)c(C(C)=O)c(OC)c1` [Compound 5, xanthoxylin], the IC50 on COX-2 was found to be 123 ± 10.5 µM; in the assay on HepG2 cells, 8.21 ± 1.12 µM.

On to `Oc1ccccc1CN1CCCC[C@H]1c1cccnc1` [Compound 16, (2S)-N-hydroxybenzylanabasine], for which half-maximal inhibition against COX-2 (IC50) was put at 24.2 ± 1.2 µM.

`N[C@H]1CCC=C[C@H]1C(=O)O` [Compound 14, (1R,6S)-6-aminocyclohex-2-ene-1-carboxylic acid] returned an IC50 on COX-2 of 19.3 ± 3.58 µM.

On to `c1cncc([C@@H]2CCCCN2)c1` [Compound 15, anabasine], for which the midpoint of inhibition at COX-2, the IC50, lay at 150 ± 11 µM.

The values are drawn from publication PMC9891086 (RSC Advances, 2023).
